Experimental data: ChEMBL document CHEMBL1137547, “Synthesis and antifungal activities of novel 2-aminotetralin derivatives” (2007)
Converted amounts (≈) assume the structure as drawn.

How the values were obtained:
Type in all cases: functional
Candida albicans [1] = test: Antifungal activity against fluconazole-resistant Candida albicans 18 after 24 hrs
Summary of the method: (§1)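 Broth serial dilution MIC per NCCLS in 96-well format; medium RPMI 1640 buffered with 0.165 M MOPS; compounds dissolved in DMSO and serially diluted in medium; clinical C. albicans isolates incubated at 35 °C, read at 24 h; MIC = lowest concentration giving turbidity […] inhibition relative to growth control; fluconazole and I-6 as control drugs.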

Trichophyton rubrum = test: Antifungal activity against Trichophyton rubrum
Summary of the method: (§2)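 Dermatophytes were tested by NCCLS serial dilution in RPMI 1640 with 0.165 M MOPS and incubated at 28 °C. Compounds were dissolved in DMSO and diluted in medium. Strains came from ATCC or clinical isolates. The MIC was read at 7 d as the lowest concentration reducing turbidity by ≥80% relative to the drug-free control.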

Microsporum = test: Antifungal activity against Microsporum gypseum; summary of the method: as §2
Candida albicans [2] = test: Antifungal activity against fluconazole-resistant Candida albicans 0511655 after 24 hrs; summary of the method: as §1
Candida albicans [3] = test: Antifungal activity against fluconazole-resistant Candida albicans 25 after 24 hrs; summary of the method: as §1
Cryptococcus neoformans = test: Antifungal activity against Cryptococcus neoformans after 72 hrs
Summary of the method: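 Cryptococcus neoformans was tested by NCCLS serial dilution in MOPS-buffered (0.165 M) RPMI 1640 at 35 °C. Compounds were dissolved in DMSO and diluted in medium. The MIC was read at 72 h as the lowest concentration giving turbidity inhibition of ≥80% relative to the growth control.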

Aspergillus fumigatus = test: Antifungal activity against Aspergillus fumigatus
Summary of the method: (§3)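 NCCLS broth serial dilution in RPMI 1640 buffered with 0.165 M MOPS. Compounds were dissolved in DMSO and serially diluted in medium. Strains came from ATCC or clinical isolates. The growth MIC for filamentous fungi was read at 7 d, taken as the lowest concentration giving ≥80% turbidity inhibition versus the growth control.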

Candida parapsilosis = test: Antifungal activity against Candida parapsilosis after 24 hrs; details: Lodderomyces parapsilosis
Summary of the method: (§4)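 Candida yeasts were tested by NCCLS microdilution in RPMI 1640 buffered with 0.165 M MOPS and incubated at 35 °C. Compounds were dissolved in DMSO and serially diluted in medium. Isolates came from ATCC or the clinic. The MIC was read at 24 h as the lowest concentration achieving ≥80% growth inhibition versus the control.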

Candida albicans [4] = test: Antifungal activity against fluconazole-resistant Candida albicans 01010 after 24 hrs; summary of the method: as §1
Candida albicans [5] = test: Antifungal activity against Candida albicans after 24 hrs; summary of the method: as §4
Fonsecaea compacta = test: Antifungal activity against Fonsecaea compacta; summary of the method: as §3

Row | Structure (SMILES) | MIC (Candida albicans [1]) [µM] | MIC (Trichophyton rubrum) [µM] | MIC (Microsporum) [µM] | MIC (Candida albicans [2]) [µM] | MIC (Candida albicans [3]) [µM] | MIC (Cryptococcus neoformans) [µM] | MIC (Aspergillus fumigatus) [µM] | MIC (Candida parapsilosis) [µM] | MIC (Candida albicans [4]) [µM] | MIC (Candida albicans [5]) [µM] | MIC (Fonsecaea compacta) [µM]
1 | CCCCCCCCNC1CCc2cc(OC)ccc2C1 (stereo not drawn) | 8 (≈ 2.32 µg/mL) | 8 (≈ 2.32 µg/mL) | 8 (≈ 2.32 µg/mL) | 8 (≈ 2.32 µg/mL) | 8 (≈ 2.32 µg/mL) | 16 (≈ 4.63 µg/mL) | > 64 | 16 (≈ 4.63 µg/mL) | 16 (≈ 4.63 µg/mL) | 0.0625 (≈ 0.0181 µg/mL) | 8 (≈ 2.32 µg/mL)
2 | CCCCCCCCNC1CCc2cc(O)ccc2C1 (stereo not drawn) | 4 (≈ 1.1 µg/mL) | 4 (≈ 1.1 µg/mL) | 16 (≈ 4.41 µg/mL) | 4 (≈ 1.1 µg/mL) | 2 (≈ 0.551 µg/mL) | 8 (≈ 2.2 µg/mL) | > 64 | 16 (≈ 4.41 µg/mL) | 4 (≈ 1.1 µg/mL) | 0.0625 (≈ 0.0172 µg/mL) | 2 (≈ 0.551 µg/mL)
3 | CCCCCCCCCNC1CCc2c(cccc2OC)C1 (stereo not drawn) | 16 (≈ 4.86 µg/mL) | 2 (≈ 0.607 µg/mL) | 4 (≈ 1.21 µg/mL) | 16 (≈ 4.86 µg/mL) | 8 (≈ 2.43 µg/mL) | 2 (≈ 0.607 µg/mL) | 8 (≈ 2.43 µg/mL) | 0.5 (≈ 0.152 µg/mL) | 16 (≈ 4.86 µg/mL) | 0.0625 (≈ 0.019 µg/mL) | 0.5 (≈ 0.152 µg/mL)
4 | CCCCCCCCCNC1CCc2cc(O)ccc2C1 (stereo not drawn) | 4 (≈ 1.16 µg/mL) | 1 (≈ 0.289 µg/mL) | 0.5 (≈ 0.145 µg/mL) | 4 (≈ 1.16 µg/mL) | 2 (≈ 0.579 µg/mL) | 0.5 (≈ 0.145 µg/mL) | 32 (≈ 9.26 µg/mL) | 4 (≈ 1.16 µg/mL) | 4 (≈ 1.16 µg/mL) | 0.0625 (≈ 0.0181 µg/mL) | 1 (≈ 0.289 µg/mL)
5 | CCCCCCCCCCNC1CCc2cc(O)ccc2C1 (stereo not drawn) | 2 (≈ 0.607 µg/mL) | 0.0625 (≈ 0.019 µg/mL) | 8 (≈ 2.43 µg/mL) | 2 (≈ 0.607 µg/mL) | 2 (≈ 0.607 µg/mL) | 1 (≈ 0.303 µg/mL) | 16 (≈ 4.86 µg/mL) | 2 (≈ 0.607 µg/mL) | 4 (≈ 1.21 µg/mL) | 0.0625 (≈ 0.019 µg/mL) | 0.25 (≈ 0.0759 µg/mL)
6 | CCCCCCCCCCNC1CCc2cccc(O)c2C1 (stereo not drawn) | 16 (≈ 4.86 µg/mL) | 8 (≈ 2.43 µg/mL) | > 64 | 16 (≈ 4.86 µg/mL) | 4 (≈ 1.21 µg/mL) | 16 (≈ 4.86 µg/mL) |  | 16 (≈ 4.86 µg/mL) | 16 (≈ 4.86 µg/mL) | 0.0625 (≈ 0.019 µg/mL) | 64 (≈ 19.4 µg/mL)
7 | CCCCCCCCCCNC1CCc2ccc(OC)cc2C1 (stereo not drawn) | 4 (≈ 1.27 µg/mL) | 1 (≈ 0.318 µg/mL) | 2 (≈ 0.635 µg/mL) | 4 (≈ 1.27 µg/mL) | 2 (≈ 0.635 µg/mL) | 1 (≈ 0.318 µg/mL) | 16 (≈ 5.08 µg/mL) | 0.25 (≈ 0.0794 µg/mL) | 4 (≈ 1.27 µg/mL) | 0.0625 (≈ 0.0198 µg/mL) | 1 (≈ 0.318 µg/mL)
8 | CCCCCCCCCCNC1CCc2c(O)cccc2C1 (stereo not drawn) | 32 (≈ 9.71 µg/mL) | 4 (≈ 1.21 µg/mL) | 1 (≈ 0.303 µg/mL) | 32 (≈ 9.71 µg/mL) | 32 (≈ 9.71 µg/mL) | 1 (≈ 0.303 µg/mL) | > 64 | 32 (≈ 9.71 µg/mL) | 16 (≈ 4.86 µg/mL) | 0.0312 (≈ 0.00948 µg/mL) | 1 (≈ 0.303 µg/mL)
9 | CCCCCCCCCCCCCCNC1CCc2c(cccc2OC)C1 (stereo not drawn) |  | 8 (≈ 2.99 µg/mL) | > 64 |  |  | 32 (≈ 12 µg/mL) | > 64 | > 64 |  | > 64 | 64 (≈ 23.9 µg/mL)
10 | CCCCCCCCCNC1CCc2cc(OC)ccc2C1 (stereo not drawn) | 0.0625 (≈ 0.019 µg/mL) | 1 (≈ 0.303 µg/mL) | 4 (≈ 1.21 µg/mL) | 0.0625 (≈ 0.019 µg/mL) | 0.0625 (≈ 0.019 µg/mL) | 4 (≈ 1.21 µg/mL) | 64 (≈ 19.4 µg/mL) | 0.5 (≈ 0.152 µg/mL) | 0.125 (≈ 0.0379 µg/mL) | 0.0625 (≈ 0.019 µg/mL) | 2 (≈ 0.607 µg/mL)
11 | CCCCCCCCCCNC1CCc2c(cccc2OC)C1 (stereo not drawn) | 4 (≈ 1.27 µg/mL) | 1 (≈ 0.318 µg/mL) | 4 (≈ 1.27 µg/mL) | 8 (≈ 2.54 µg/mL) | 4 (≈ 1.27 µg/mL) | 1 (≈ 0.318 µg/mL) | 16 (≈ 5.08 µg/mL) | 8 (≈ 2.54 µg/mL) | 8 (≈ 2.54 µg/mL) | 0.0312 (≈ 0.00992 µg/mL) | 1 (≈ 0.318 µg/mL)
12 | C[C@@H]1[C@H](O)[C@@H](C)/C=C/C=C/C=C/C=C/C=C/C=C/C=C/[C@H](O[C@@H]2O[C@H](C)[C@@H](O)[C@H](N)[C@@H]2O)C[C@@H]2O[C@](O)(C[C@@H](O)C[C@@H](O)[C@H](O)CC[C@@H](O)C[C@@H](O)CC(=O)O[C@H]1C)C[C@H](O)[C@H]2C(=O)O [AMPHOTERICIN B] | 2 (≈ 1.85 µg/mL) |  |  | 0.25 (≈ 0.231 µg/mL) | 0.5 (≈ 0.462 µg/mL) |  |  |  | 0.64 (≈ 0.591 µg/mL) |  | 
13 | OC(Cn1cncn1)(Cn1cncn1)c1ccc(F)cc1F [FLUCONAZOLE] | > 64 | 1 (≈ 0.306 µg/mL) | 16 (≈ 4.9 µg/mL) | > 64 | > 64 | 2 (≈ 0.613 µg/mL) | > 64 | 0.5 (≈ 0.153 µg/mL) | > 64 | 8 (≈ 2.45 µg/mL) | 16 (≈ 4.9 µg/mL)
14 | CCC(C)n1ncn(-c2ccc(N3CCN(c4ccc(OCC5COC(Cn6cncn6)(c6ccc(Cl)cc6Cl)O5)cc4)CC3)cc2)c1=O (stereo not drawn) [ITRACONAZOLE] | > 64 |  |  | 64 (≈ 45.2 µg/mL) | > 64 |  |  |  | > 64 |  | 
15 | CC(=O)N1CCN(c2ccc(OC[C@@H]3CO[C@@](Cn4ccnc4)(c4ccc(Cl)cc4Cl)O3)cc2)CC1 [KETOCONAZOLE] | 4 (≈ 2.13 µg/mL) |  |  | 8 (≈ 4.25 µg/mL) | 8 (≈ 4.25 µg/mL) |  |  |  | 8 (≈ 4.25 µg/mL) |  | 
16 | CN(C/C=C/C#CC(C)(C)C)Cc1cccc2ccccc12 [TERBINAFINE] | 8 (≈ 2.33 µg/mL) |  |  | 8 (≈ 2.33 µg/mL) | 4 (≈ 1.17 µg/mL) |  |  |  | 32 (≈ 9.33 µg/mL) |  | 
